In ChEMBL document CHEMBL3992547, “Antimicrobial activity of rhodanine-3-acetic acid derivatives” (Bioorg Med Chem, 2017):
In brackets after ≈: the same amount, converted by molar mass. Activity calls are given as the source filed them. No cut-off for these calls is given here.

Assays:
Pseudomonas aeruginosa = experiment: Antibacterial activity against Pseudomonas aeruginosa CCM 1961 up to 500 uM incubated for 24 to 48 hrs under dark condition by microdilution broth assay; type: functional
Method in brief: (§1)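 Broth microdilution per M07-A07, modified, in Mueller-Hinton broth adjusted to pH 7.4 (±0.2). Inoculum is prepared in sterile water to McFarland 0.5 (1.5 × 10⁸ CFU/mL). Plates are incubated in the dark at 35 °C in humid air. MIC is read after 24 and 48 h as at least 95% growth reduction versus control (IC₉₅).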

[1] = tested on: Trichophyton mentagrophytes; experiment: Antifungal activity against Trichophyton mentagrophytes 445 after 72 hrs by microdilution broth assay; type: functional; details: Trichophyton mentagrophytes, 445, 72 h
Method in brief: (§2)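 Broth microdilution per CLSI M38-A2 in RPMI 1640 with glutamine, buffered to pH 7.0 with MOPS, with DMSO as diluent. Final inoculum is 0.5–5 × 10⁴ CFU/mL. Plates are incubated in the dark at 35 °C in humid air and read visually and/or at 540 nm after 72 and 120 h. MIC is at least 50% growth reduction versus control.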

[2] = tested on: Staphylococcus epidermidis; experiment: Antibacterial activity against Staphylococcus epidermidis H 6966/08 incubated for 48 hrs under dark condition by microdilution broth assay; type: functional; details: H 6966/08, 48 h; method in brief: as §1
[3] = tested on: Staphylococcus epidermidis; experiment: Antibacterial activity against Staphylococcus epidermidis H 6966/08 incubated for 24 hrs under dark condition by microdilution broth assay; type: functional; details: H 6966/08, 24 h; method in brief: as §1
Mycobacterium kansasii [4] = experiment: Antimycobacterial activity against Mycobacterium kansasii isolate 235/80 after 21 days by micromethod; type: functional; details: isolate 235/80, 504 h
Staphylococcus aureus [5] = experiment: Antibacterial activity against Staphylococcus aureus CCM 4516/08 incubated for 48 hrs under dark condition by microdilution broth assay; type: functional; details: CCM 4516/08, 48 h; method in brief: as §1
Pichia kudriavzevii = experiment: Antifungal activity against Candida krusei E28 after 24 to 48 hrs hrs by microdilution broth assay; type: functional
Method in brief: (§3)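 Broth microdilution per CLSI M27-A3 and M38-A2 in RPMI 1640 with glutamine, buffered to pH 7.0 with MOPS. Compounds are diluted in DMSO. Final inoculum is 5 × 10³ CFU/mL for yeasts and 0.5–5 × 10⁴ CFU/mL for moulds. Plates are incubated in the dark at 35 °C in humid air and read visually and/or at 540 nm after 24 and 48 h. MIC is ≥80% growth reduction (IC₈₀) for yeasts and ≥50% (IC₅₀) for filamentous fungi.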

Mycobacterium avium [6] = experiment: Antimycobacterial activity against Mycobacterium avium 330/88 measured after 14 days by micromethod; type: functional; details: 330/88, 336 h
Klebsiella pneumoniae [7] = experiment: Antibacterial activity against ESBL positive Klebsiella pneumoniae J 14368/08 up to 500 uM incubated for 24 to 48 hrs under dark condition by microdilution broth assay; type: functional; method in brief: as §1
[8] = tested on: Mycobacterium tuberculosis; experiment: Antimycobacterial activity against Mycobacterium tuberculosis H37Rv 331/88 measured after 21 days by micromethod; type: functional; details: H37Rv 331/88, 504 h
Staphylococcus aureus [9] = experiment: Antibacterial activity against Staphylococcus aureus CCM 4516/08 incubated for 24 hrs under dark condition by microdilution broth assay; type: functional; details: CCM 4516/08, 24 h; method in brief: as §1
[10] = Solubility of the compound in Sula's semisynthetic medium up to 1 mM; type: physicochemical
Mycobacterium kansasii [11] = experiment: Antimycobacterial activity against Mycobacterium kansasii isolate 6509/96 after 21 days by micromethod; type: functional; details: isolate 6509/96, 504 h
Trichosporon asahii [12] = experiment: Antifungal activity against Trichosporon asahii 1188 after 24 hrs by microdilution broth assay; type: functional; details: Trichosporon asahii, 1188, 24 h; method in brief: as §3
Mycobacterium kansasii [13] = experiment: Antimycobacterial activity against Mycobacterium kansasii isolate 235/80 after 14 days by micromethod; type: functional; details: isolate 235/80, 336 h
Candida albicans [14] = experiment: Antifungal activity against Candida albicans ATCC 44859 after 48 hrs by microdilution broth assay; type: functional; details: ATCC 44859, 48 h; method in brief: as §3
Candida albicans [15] = experiment: Antifungal activity against Candida albicans ATCC 44859 after 24 hrs by microdilution broth assay; type: functional; details: ATCC 44859, 24 h; method in brief: as §3
Mycobacterium kansasii [16] = experiment: Antimycobacterial activity against Mycobacterium kansasii isolate 6509/96 after 7 days by micromethod; type: functional; details: isolate 6509/96, 168 h
Mycobacterium avium [17] = experiment: Antimycobacterial activity against Mycobacterium avium 330/88 measured after 21 days by micromethod; type: functional; details: 330/88, 504 h
[18] = tested on: Trichophyton mentagrophytes; experiment: Antifungal activity against Trichophyton mentagrophytes 445 after 120 hrs by microdilution broth assay; type: functional; details: Trichophyton mentagrophytes, 445, 120 h; method in brief: as §2
Staphylococcus aureus [19] = experiment: Antibacterial activity against methicillin-resistant Staphylococcus aureus H 5996/08 incubated for 48 hrs under dark condition by microdilution broth assay; type: functional; details: H 5996/08, 48 h
Method in brief: (§4)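 Microdilution broth method modified per M07-A07, in Mueller-Hinton broth adjusted to pH 7.4 (±0.2). Inoculum made in sterile water to 0.5 McFarland (1.5 × 10⁸ CFU/mL). Plates incubated in the dark at 35 °C in a humid atmosphere, with reads at 24 and 48 h. MIC taken as at least 95% growth reduction (IC₉₅) versus control.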

Nakaseomyces glabratus [20] = experiment: Antifungal activity against Candida glabrata 20/I after 24 hrs by microdilution broth assay; type: functional; method in brief: as §3
Mycobacterium kansasii [21] = experiment: Antimycobacterial activity against Mycobacterium kansasii isolate 235/80 after 7 days by micromethod; type: functional; details: isolate 235/80, 168 h
Enterococcus [22] = experiment: Antibacterial activity against Enterococcus sp. J 14365/08 incubated for 48 hrs under dark condition by microdilution broth assay; details: J 14365/08, 48 h
Nakaseomyces glabratus [23] = experiment: Antifungal activity against Candida glabrata 20/I after 48 hrs by microdilution broth assay; type: functional; method in brief: as §3
Trichosporon asahii [24] = experiment: Antifungal activity against Trichosporon asahii 1188 after 48 hrs by microdilution broth assay; type: functional; details: Trichosporon asahii, 1188, 48 h; method in brief: as §3
Mycobacterium kansasii [25] = experiment: Antimycobacterial activity against Mycobacterium kansasii isolate 6509/96 after 14 days by micromethod; type: functional; details: isolate 6509/96, 336 h
Aspergillus fumigatus [26] = experiment: Antifungal activity against Aspergillus fumigatus 231 after 24 hrs by microdilution broth assay; type: functional; details: Aspergillus fumigatus, 231, 24 h; method in brief: as §3
[27] = tested on: Mycobacterium tuberculosis; experiment: Antimycobacterial activity against Mycobacterium tuberculosis H37Rv 331/88 measured after 14 days by micromethod; type: functional; details: H37Rv 331/88, 336 h
Candida tropicalis [28] = experiment: Antifungal activity against Candida tropicalis 156 after 24 hrs by microdilution broth assay; type: functional; details: Candida tropicalis, 156, 24 h; method in brief: as §3
Staphylococcus aureus [29] = experiment: Antibacterial activity against methicillin-resistant Staphylococcus aureus H 5996/08 incubated for 24 hrs under dark condition by microdilution broth assay; type: functional; details: H 5996/08, 24 h; method in brief: as §4
Escherichia coli [30] = experiment: Antibacterial activity against Escherichia coli CCM 4517 incubated for 48 hrs under dark condition by microdilution broth assay; type: functional; details: CCM 4517, 48 h; method in brief: as §1
Klebsiella pneumoniae [31] = experiment: Antibacterial activity against Klebsiella pneumoniae D 11750/08 up to 500 uM incubated for 24 to 48 hrs under dark condition by microdilution broth assay; type: functional; method in brief: as §1
Escherichia coli [32] = experiment: Antibacterial activity against Escherichia coli CCM 4517 incubated for 24 hrs under dark condition by microdilution broth assay; type: functional; details: CCM 4517, 24 h; method in brief: as §1
Aspergillus fumigatus [33] = experiment: Antifungal activity against Aspergillus fumigatus 231 after 48 hrs by microdilution broth assay; type: functional; details: Aspergillus fumigatus, 231, 48 h; method in brief: as §3
Lichtheimia corymbifera = experiment: Antifungal activity against Absidia corymbifera 272 after 24 to 48 hrs hrs by microdilution broth assay; type: functional; method in brief: as §3
Candida tropicalis [34] = experiment: Antifungal activity against Candida tropicalis 156 after 48 hrs by microdilution broth assay; type: functional; details: Candida tropicalis, 156, 48 h; method in brief: as §3
Enterococcus [35] = experiment: Antibacterial activity against Enterococcus sp. J 14365/08 incubated for 24 hrs under dark condition by microdilution broth assay; details: J 14365/08, 24 h

O=C(O)CN1C(=O)/C(=C/c2ccc(O)cc2)SC1=S
Activity (Pseudomonas aeruginosa): inactive | MIC50 [1]: > 500 µM | MIC95 [2]: 500 µM (≈ 148 µg/mL) | MIC95 [3]: 250 µM (≈ 73.8 µg/mL) | MIC (Mycobacterium kansasii [4]): 1000 µM (≈ 295 µg/mL) | MIC95 (Staphylococcus aureus [5]): > 500 µM | Activity (Pichia kudriavzevii): inactive | MIC (Mycobacterium avium [6]): 1000 µM (≈ 295 µg/mL) | Activity (Klebsiella pneumoniae [7]): inactive | MIC [8]: 1000 µM (≈ 295 µg/mL) | MIC95 (Staphylococcus aureus [9]): 500 µM (≈ 148 µg/mL) | solubility [10]: Soluble | MIC (Mycobacterium kansasii [11]): 1000 µM (≈ 295 µg/mL) | MIC80 (Trichosporon asahii [12]): > 500 µM | MIC (Mycobacterium kansasii [13]): 1000 µM (≈ 295 µg/mL) | MIC80 (Candida albicans [14]): 500 µM (≈ 148 µg/mL) | MIC80 (Candida albicans [15]): 500 µM (≈ 148 µg/mL) | MIC (Mycobacterium kansasii [16]): 1000 µM (≈ 295 µg/mL) | MIC (Mycobacterium avium [17]): 1000 µM (≈ 295 µg/mL) | MIC50 [18]: > 500 µM | MIC95 (Staphylococcus aureus [19]): > 500 µM | MIC80 (Nakaseomyces glabratus [20]): > 500 µM | MIC (Mycobacterium kansasii [21]): 1000 µM (≈ 295 µg/mL) | MIC95 (Enterococcus [22]): > 500 µM | MIC80 (Nakaseomyces glabratus [23]): > 500 µM | MIC80 (Trichosporon asahii [24]): > 500 µM | MIC (Mycobacterium kansasii [25]): 1000 µM (≈ 295 µg/mL) | MIC50 (Aspergillus fumigatus [26]): > 500 µM | MIC [27]: 1000 µM (≈ 295 µg/mL) | MIC80 (Candida tropicalis [28]): > 500 µM | MIC95 (Staphylococcus aureus [29]): 500 µM (≈ 148 µg/mL) | MIC95 (Escherichia coli [30]): > 500 µM | Activity (Klebsiella pneumoniae [31]): inactive | MIC95 (Escherichia coli [32]): > 500 µM | MIC50 (Aspergillus fumigatus [33]): > 500 µM | Activity (Lichtheimia corymbifera): inactive | MIC80 (Candida tropicalis [34]): > 500 µM | MIC95 (Enterococcus [35]): > 500 µM

O=C(O)CN1C(=O)/C(=C/c2ccccc2O)SC1=S
Activity (Pseudomonas aeruginosa): inactive | MIC50 [1]: 250 µM (≈ 73.8 µg/mL) | MIC95 [2]: 125 µM (≈ 36.9 µg/mL) | MIC95 [3]: 125 µM (≈ 36.9 µg/mL) | MIC (Mycobacterium kansasii [4]): 62.5 µM (≈ 18.5 µg/mL) | MIC95 (Staphylococcus aureus [5]): 62.5 µM (≈ 18.5 µg/mL) | Activity (Pichia kudriavzevii): inactive | MIC (Mycobacterium avium [6]): 125 µM (≈ 36.9 µg/mL) | Activity (Klebsiella pneumoniae [7]): inactive | MIC [8]: 32 µM (≈ 9.45 µg/mL) | MIC95 (Staphylococcus aureus [9]): 62.5 µM (≈ 18.5 µg/mL) | solubility [10]: Soluble | MIC (Mycobacterium kansasii [11]): 62.5 µM (≈ 18.5 µg/mL) | MIC80 (Trichosporon asahii [12]): > 500 µM | MIC (Mycobacterium kansasii [13]): 62.5 µM (≈ 18.5 µg/mL) | MIC80 (Candida albicans [14]): 500 µM (≈ 148 µg/mL) | MIC80 (Candida albicans [15]): 500 µM (≈ 148 µg/mL) | MIC (Mycobacterium kansasii [16]): 32 µM (≈ 9.45 µg/mL) | MIC (Mycobacterium avium [17]): 125 µM (≈ 36.9 µg/mL) | MIC50 [18]: 250 µM (≈ 73.8 µg/mL) | MIC95 (Staphylococcus aureus [19]): 62.5 µM (≈ 18.5 µg/mL) | MIC80 (Nakaseomyces glabratus [20]): > 500 µM | MIC (Mycobacterium kansasii [21]): 32 µM (≈ 9.45 µg/mL) | MIC95 (Enterococcus [22]): 125 µM (≈ 36.9 µg/mL) | MIC80 (Nakaseomyces glabratus [23]): > 500 µM | MIC80 (Trichosporon asahii [24]): > 500 µM | MIC (Mycobacterium kansasii [25]): 62.5 µM (≈ 18.5 µg/mL) | MIC50 (Aspergillus fumigatus [26]): > 500 µM | MIC [27]: 32 µM (≈ 9.45 µg/mL) | MIC80 (Candida tropicalis [28]): > 500 µM | MIC95 (Staphylococcus aureus [29]): 62.5 µM (≈ 18.5 µg/mL) | MIC95 (Escherichia coli [30]): > 500 µM | Activity (Klebsiella pneumoniae [31]): inactive | MIC95 (Escherichia coli [32]): 500 µM (≈ 148 µg/mL) | MIC50 (Aspergillus fumigatus [33]): > 500 µM | Activity (Lichtheimia corymbifera): inactive | MIC80 (Candida tropicalis [34]): > 500 µM | MIC95 (Enterococcus [35]): 125 µM (≈ 36.9 µg/mL)
